Screens deposited in PubChem BioAssay by Broad Institute.
PGC1a acetyl inh: PGC1a acetylation modulation, inhibitor mode | 350,000 tested, 0.17% active | U2OS PGC1a acetylation, AlphaScreen anti-acetyl-lysine; with virally co-expressed GCN5 acetyltransferase | inhibition, % at 15.6 µM;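 active = every replicate shows inhibition of at least 40%; inconclusive = mean inhibition at least 40% but some replicate below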;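 also: 0% = neutral control wells and 100% = positive control wells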
FGF22 binding: shifts melting point of recombinant human FGF22; Q9HCT0; recombinant FGF22 thermal shift, SYPRO orange fluorescence; percent of sucrose octasulfate shift, DMSO zero; activity (Tm shift, normalised), % at 9.99 µM; 340,000 tested, 1.5% active; AID 651658;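 active = mean Tm shift, scaled 0 neutral to 100 positive control, at about 1.3% or above, every replicate too, limit read from the data; inconclusive = no clear call, values can overlap the other calls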
Target sequence (Q9HCT0 whole entry, looked up): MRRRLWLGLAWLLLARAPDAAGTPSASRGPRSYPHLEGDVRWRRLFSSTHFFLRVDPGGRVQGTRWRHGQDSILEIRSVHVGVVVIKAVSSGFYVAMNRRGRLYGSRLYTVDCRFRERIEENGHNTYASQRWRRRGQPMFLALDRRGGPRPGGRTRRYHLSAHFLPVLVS
ERAP1 inh: inhibitors of human ERAP1 aminopeptidase. Q9NZ08. recombinant ERAP1, Leu-AMC fluorescence, 60 min. inhibition, % at 10.7 µM. 340,000 tested, 0.15% active. AID 652197;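 active = mean replicate inhibition of at least 30%, or all replicates individually reaching that 30% level; inactive = mean below 30% and not every replicate reaching it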;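 also: 0% = neutral control wells and 100% = L-leucinethiol positive control wells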
rRNA inh HTS: inhibits bacterial ribosomal RNA function over humanized ribosomes | GFP signal change (wild-type ribosome), % (concentration not given with the values) | E. coli WT GFP vs humanized-ribosome RFP mutants, fluorescence, 24 h; active compounds read low; DMSO median 0, no signal -100 | 350,000 tested, 1.6% active;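 active = significant combined selectivity score with lowered wild-type GFP, culture density cut under 30%, mutant RFP and density less affected; inactive = any of these conditions unmet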
Cneo AK release: causes C. neoformans cell lysis; adenylate kinase release luminescence, 4 h; normalised: neutral wells 0, clomiphene wells 100; lysis activity, % at 15 µM; 360,000 tested, 0.2% active; AID 651654;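 active = mean lysis activity across replicates of at least 80%, whatever share of replicates individually reach that level; inactive = mean lysis activity below 80%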
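Signal: Adenylate kinase release luminescence | Assay system: Log-phase Cryptococcus neoformans yeast cells | Input: Cells at 5 × 10^6 per mL | Buffer or medium: Fresh YPD growth medium | Compound: Single dose | Schedule: Static 4 h at 37 °C with compound, 1 h detection | Controls: Clomiphene | Read-out: Luminescence rise reflecting yeast cell lysis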
HIV Env fusion: inhibitors of HIV Env-mediated cell fusion | HeLa-JRFL Env/CEM21 cell fusion, luciferase | inhibition, % at 12.3 µM | 360,000 tested, 1.1% active | AID 651610;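 active = mean replicate inhibition score of at least 50 and every replicate individually at or above 50; inconclusive = only one of the two criteria met; inactive = mean below 50 and not all replicates reaching 50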;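 also: 0% = plate neutral controls and 100% = maraviroc near 300 nM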
* marks the source's active call; other numbers are inactive results; ? = inconclusive; nt = not tested or not shown; [ ] = remark or other dose. Sampled rows, rich in hits. Any-hit rate of the full collection: about 3.5%.

SMILES | PGC1a acetyl inh | FGF22 binding | ERAP1 inh | rRNA inh HTS | Cneo AK release | HIV Env fusion
O=C(CN1CCN(c2ncccn2)CC1)N(Cc1ccccc1)c1ccc(F)cc1 | 3 | 0 | -5 | -35* | 0 | nt
C[C@@H]1CN([C@@H](C)CO)C(=O)c2ccccc2-c2ccccc2CO[C@@H]1CN(C)C(=O)Nc1ccc2c(c1)OCO2 | -8 | 0 | 1 | -1 | 0 | 59*[16.7 µM]
CCN(CC)Cc1c(O)ccc2occ(C(=O)c3ccc(OC)cc3)c12 | -7 | nt | nt | nt | 1 | nt
CCCCOCCCNC(=O)C[C@@H]1C[C@@]2(C(=O)OC)CC(C)(C)CC=C2N(CCc2ccc(OC)c(OC)c2)C1=O | nt | -1 | nt | -3 | nt | -22
CCN(CC)P(=O)(Nc1ccccc1Br)c1ccc(N(C)C)cc1NC(=O)c1ccco1 (stereo not given) | 2 | 44* | -3 | 21 | nt | 43
CCOC(=O)/C(=N\Nc1ccccc1)P(=O)(c1ccccc1)c1ccccc1 | 9 | 0 | 6 | -37* | -3 | 20
N#CCSc1nnc(-c2ccccc2O)n1Cc1ccccc1 | 0 | nt | -1 | -5 | 1 | -4
Cc1ccc(-n2c(C3CC3c3ccc(Cl)cc3)n[nH]c2=S)cc1 (stereo not given) | 2 | 0 | -1 | -33* | 5 | nt
CCC(=O)N1[C@@H]2c3ccc(C4=CCCC4)c(=O)n3C[C@H]1[C@H](CO)[C@H]2C(=O)NCC1CCCCC1 | nt | 0 | -8 | -6 | -6 | nt
COC(=O)C1=C(C)N(Cc2cccc(C(F)(F)F)c2)C(=NCc2ccc(OC)cc2)NC1c1cccc(F)c1 (stereo not given) | nt | 0 | 1 | -46 | nt | 24
O=C1CCCc2c1[nH]c1ccc(Cl)cc21 | -9 | nt | nt | nt | 9 | 83*
CSc1nsc2nc(=O)c(/C=C3\C=Nc4ccccc43)c(N)n12 | 6 | 1.5* | 2 | -23 | 0 | -30
Cc1ccc(S(=O)(=O)N2CCCC(C(=O)NCc3ccccn3)C2)cc1 (stereo not given) | -19 | nt | nt | nt | 1 | 14
O=C(C[C@@H]1CC[C@@H]2[C@H](COC[C@H](O)CN2C(=O)Nc2ccccc2)O1)NCCc1ccncc1 | -1 | 0 | 0 | 2 | -1 | nt
C[C@H]1CN([C@@H](C)CO)C(=O)Cc2cc(NC(=O)Nc3ccc4c(c3)OCO4)ccc2O[C@H]1CN(C)S(=O)(=O)c1ccccc1 | 4 | -1 | 0 | 1 | nt | 63*[16.7 µM]
CO[C@@H]1CN(C)C(=O)c2ccc(NS(=O)(=O)c3ccccc3C)cc2OC[C@H](C)NC[C@H]1C | -3 | 0 | -4 | -1 | -6 | nt
COc1cc(/C=C/C(=O)Nc2nnc(CC(C)C)s2)cc(OC)c1OC | nt | 0 | 6 | -4 | nt | 57*
COc1cc(OC)cc(C(=O)Nc2cc(-c3cn4cccnc4n3)ccc2C)c1 | -10 | 0 | -1 | 11 | nt | -9
COc1cc(/C=C/C(=O)Nc2cccc(S(=O)(=O)N3CCOCC3)c2)ccc1OCC#N | -4 | 4.1* | -3 | -4 | 1 | nt
CN(C)c1nc(OCCNC(=O)COc2ccc(Cl)cc2Cl)nc(N(C)C)n1 | -19 | nt | nt | nt | 6 | 44*
O=C(O)c1ccccc1C(=O)N1N=C2/C(=C/c3cccc([N+](=O)[O-])c3)CCCC2C1c1cccc([N+](=O)[O-])c1 (stereo not given) | 3 | 2.3* | -9 | -5 | nt | -6
CCOc1cc(Br)c(CC(=O)NC2CCCCCC2)cc1OCC | nt | 0 | -1 | 6 | 0 | 5
O=C(CCC(=O)N1CCN(S(=O)(=O)c2ccc3ccccc3c2)CC1)Nc1cc(Cl)cc(Cl)c1 | nt | 0 | 0 | 11 | nt | 85*
O=C(N/N=C/c1ccccc1O)c1cccc(C(F)(F)F)c1 | -8 | nt | nt | nt | 2 | -33
O=C(COC(=O)CNC(=O)c1ccc(Cl)cc1Cl)NC1CC1 | -6 | 43* | 1 | -2 | 3 | -12
SMILES | PGC1a acetyl inh | FGF22 binding | ERAP1 inh | rRNA inh HTS | Cneo AK release | HIV Env fusion
C[C@@H]1CN([C@H](C)CO)C(=O)c2cccc(NC(=O)Nc3ccc4c(c3)OCO4)c2O[C@H]1CN(C)Cc1ccc(C(=O)Nc2ccccc2N)cc1 | 0 | 0 | -1 | -5 | -1 | nt
CCCOc1ccc(/C(O)=C2/C(=O)C(=O)N(CCCn3ccnc3)C2c2ccco2)cc1 (stereo not given) | 8 | nt | nt | nt | -2 | -32
O=C(CSc1nccc(=O)[nH]1)N1CCN(c2ccccc2)CC1 | 2 | 0 | 0 | 25 | nt | 2
C[C@@H]1CN([C@H](C)CO)C(=O)c2cc(NC(=O)Nc3cccc4ccccc34)ccc2O[C@@H]1CN(C)Cc1ccc(C(F)(F)F)cc1 | -14 | 0 | -1 | 3 | 50 | 74*[16.7 µM]
O=C(O)c1ccc(N/N=C/c2ccc(-c3ccccc3)cc2)cc1 | nt | 43 | -1 | -45 | nt | -203
O=C(CCl)N(c1ccc(Cl)cc1)c1c[nH]c2ccccc12 | -13 | nt | 8 | -23* | nt | 43
CC1CCN(C2=C(NS(=O)(=O)c3ccccc3)C(=O)c3ccccc3C2=O)CC1 | -4 | 0 | 6 | -24* | nt | 22
COc1cc2c(cc1OC)C(c1ccc3c(c1)Cc1ccccc1-3)OC(=O)C2 (stereo not given) | -32 | 0 | -1 | -23* | -1 | 2
COC(=O)c1c(N2C(=O)Nc3ccccc3N2O)sc(C)c1C | nt | 43* | -28 | -1 | 1 | 7
Cc1ccc(O)c(-c2cc(-c3ccc(F)cc3)no2)c1 | -20 | 0 | -4 | -1 | -5 | -248
O=c1nc(N/N=C/c2c[nH]c3ccccc23)cn[nH]1 | -4 | 0 | -8 | -4 | nt | 48
COc1ccc(-c2ccc([C@H]3[C@@H](C#N)N(C(=O)C4CCC4)[C@H]3CO)cc2)cc1 | 10 | 0 | -1 | 0 | -5 | -8[16.7 µM]
c1ccc2c(C(c3nnnn3-c3ccc4c(c3)OCCO4)N3CCCC3)ccnc2c1 (stereo not given) | nt | 0 | 0 | 6 | nt | -6
CCOc1ccccc1CNC(=O)c1nn(C)c2c1CS(=O)(=O)c1ccccc1-2 | -2 | 0 | 0 | -7 | 0 | 1
Cc1ccc(CNC(=O)C2CCN(S(=O)(=O)c3ccc4c(c3)CC(C)N4C(=O)C3CC3)CC2)cc1 (stereo not given) | -11 | 0 | -3 | -28* | 12 | 19
COc1ccc(NC(=O)Nc2ccc3c(c2)C(=O)N([C@H](C)CO)C[C@H](C)[C@H](CN(C)Cc2ccc(C(F)(F)F)cc2)OCCCC[C@H](C)O3)cc1 | -21 | -1 | -5 | 0 | 2 | 64*[16.7 µM]
C[C@H](O)C#Cc1ccc2c(c1)O[C@@H](CN(C)C(=O)Cc1ccccn1)[C@H](C)CN([C@H](C)CO)S2(=O)=O | 8 | 0 | -3 | 6 | -2 | 5[16.7 µM]
COc1ccc(Cl)cc1NC(=O)Nc1cnccn1 | nt | 0 | -2 | 8 | 4 | 71*
CC(/C=N/NC(=O)CSc1nc(C)cc(C)n1)=C\c1ccccc1 | -7 | nt | nt | nt | 2 | 12
O=C(Nc1nnc(Cc2ccc(Cl)cc2)s1)C1CCCO1 (stereo not given) | -13 | 43* | 2 | -7 | nt | -3
